What was measured:
[1] = tested on: B16-F10; experiment: Inhibition of melanin production in mouse B16F10 cells at 100 uM after 2 days; assay type: functional; conditions: B16-F10, 48 h
Method in brief: (§1)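 Extracellular melanin release: B16 murine melanoma cells seeded at 1×10^5 per well overnight, then alpha-MSH added with or without compound in phenol red-free DMEM for 2 d. Melanin in the medium quantified by absorbance at 405 nm. Cells were maintained in DMEM with 10% heat-inactivated FBS and 1% penicillin-streptomycin at 37 °C, 5% CO2.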

[2] = Cytotoxicity against mouse B16F10 cells assessed as cell viability after 24 hrs by MTT assay; assay type: cell-based, B16-F10; parameters: concentration or dose not given beside the values
Method in brief: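 B16 murine melanoma cells (DMEM, 10% heat-inactivated FBS, 1% penicillin-streptomycin, 5% CO2, 37 °C) exposed to compounds or no compound for 24 h. MTT (5 mg/ml in PBS) added, 3 h at 37 °C, formazan dissolved in DMSO, absorbance read at 570 nm.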

[3] = tested on: B16-F10; experiment: Inhibition of melanin production in mouse B16F10 cells at 500 uM after 2 days; assay type: functional; conditions: B16-F10, 48 h; method in brief: as §1

| SMILES | inhibition at 100 µM [1] | cytotoxicity (% decrease in viability) at 24 h [2] | inhibition at 500 µM [3] |
| --- | --- | --- | --- |
| CC1(C)Oc2cc3oc(=O)ccc3cc2C[C@@H]1OC(=O)/C=C/c1ccc(O)c(O)c1 | 43.5% | 67.6% |  |
| CC(=O)Oc1ccc(/C=C/C(=O)O[C@H]2Cc3cc4ccc(=O)oc4cc3OC2(C)C)cc1 | 76.1% | 58% |  |
| CC(C)=CC(=O)O[C@H]1Cc2cc3ccc(=O)oc3cc2OC1(C)C [DECURSIN] | 71% | -9.7% |  |
| C=C(C)C(=O)O[C@H]1Cc2cc3ccc(=O)oc3cc2OC1(C)C | 58.1% | 58.4% |  |
| CC1(C)Oc2cc3oc(=O)ccc3cc2C[C@@H]1OC(=O)/C=C/c1cccc(O)c1 | 73.8% | 47.9% |  |
| OC[C@H]1O[C@@H](Oc2ccc(O)cc2)[C@H](O)[C@@H](O)[C@@H]1O [ARBUTIN] |  | -6.2% | 41% |
| CC1(C)Oc2cc3oc(=O)ccc3cc2C[C@@H]1OC/C=C/c1ccccc1 [PROGERININ] | 33.8% | -12.5% |  |
| CC1(C)Oc2cc3oc(=O)ccc3cc2C[C@@H]1O [DECURSINOL] | 12.2% | 1.4% |  |
| CC(=O)Oc1ccccc1/C=C/C(=O)O[C@H]1Cc2cc3ccc(=O)oc3cc2OC1(C)C | 65.9% | 63.1% |  |
| CC1(C)Oc2cc3oc(=O)ccc3cc2C[C@@H]1OC(=O)/C=C/c1ccccc1O | 76.8% | 74.2% |  |
| COc1ccccc1CCC(=O)O[C@H]1Cc2cc3ccc(=O)oc3cc2OC1(C)C | 68.9% | 6.1% |  |
| CC1(C)Oc2cc3oc(=O)ccc3cc2C[C@@H]1OC(=O)/C=C/c1cccnc1 | 53.5% | 5% |  |
| CC(=O)Oc1ccc(/C=C/C(=O)O[C@H]2Cc3cc4ccc(=O)oc4cc3OC2(C)C)cc1OC(C)=O | 30.7% | 49.4% |  |
| CC1(C)Oc2cc3oc(=O)ccc3cc2C[C@@H]1OC(=O)CCc1ccccc1 | 62.8% | -0.6% |  |
| CC(=O)Oc1cccc(/C=C/C(=O)O[C@H]2Cc3cc4ccc(=O)oc4cc3OC2(C)C)c1 | 80.7% | 31.4% |  |
| CC1(C)Oc2cc3oc(=O)ccc3cc2C[C@@H]1OC(=O)/C=C/c1cccs1 | 71.6% | -15.4% |  |
| CC1(C)Oc2cc3oc(=O)ccc3cc2C[C@@H]1OC(=O)/C=C/c1cc(O)c(O)c(O)c1 | 59.2% | 42.9% |  |

| SMILES | inhibition at 100 µM [1] | cytotoxicity (% decrease in viability) at 24 h [2] | inhibition at 500 µM [3] |
| --- | --- | --- | --- |
| CC1(C)Oc2cc3oc(=O)ccc3cc2C[C@@H]1OC(=O)/C=C/c1ccc(O)cc1 | 66.4% | 65.8% |  |
| CC(=O)Oc1cc(/C=C/C(=O)O[C@H]2Cc3cc4ccc(=O)oc4cc3OC2(C)C)cc(OC(C)=O)c1OC(C)=O | 35.4% | 54.8% |  |
| CC(=O)O[C@H]1Cc2cc3ccc(=O)oc3cc2OC1(C)C | -5.7% | 3.7% |  |
| CCCCC(=O)O[C@H]1Cc2cc3ccc(=O)oc3cc2OC1(C)C | 76.5% | 10.4% |  |
| COc1ccc(/C=C/C(=O)O[C@H]2Cc3cc4ccc(=O)oc4cc3OC2(C)C)cc1 | 40.3% | -3.5% |  |
| C/C=C(\C)C(=O)O[C@H]1Cc2cc3ccc(=O)oc3cc2OC1(C)C [DECURSINOL TIGLATE] | 71.5% | 16.4% |  |
| C/C=C(/C)C(=O)O[C@H]1Cc2cc3ccc(=O)oc3cc2OC1(C)C [DECURSINOL ANGELATE] | 74.5% | -2.4% |  |
| CCCCCCCCCC(=O)O[C@H]1Cc2cc3ccc(=O)oc3cc2OC1(C)C | 79.3% | 28.2% |  |
| CC1(C)Oc2cc3oc(=O)ccc3cc2C[C@@H]1OC(=O)/C=C/c1ccco1 | 33% | -1.4% |  |
| CC/C=C/C(=O)O[C@H]1Cc2cc3ccc(=O)oc3cc2OC1(C)C | 79.4% | 39.5% |  |
| C=CCCC(=O)O[C@H]1Cc2cc3ccc(=O)oc3cc2OC1(C)C | 36.4% | -0.4% |  |
| C=CCC(=O)O[C@H]1Cc2cc3ccc(=O)oc3cc2OC1(C)C | -8.1% | 0.6% |  |
| COc1cc(/C=C/C(=O)O[C@H]2Cc3cc4ccc(=O)oc4cc3OC2(C)C)cc(OC)c1OC | 18.8% | 4.1% |  |
| COc1cccc(/C=C/C(=O)O[C@H]2Cc3cc4ccc(=O)oc4cc3OC2(C)C)c1 | 37.9% | 14.5% |  |
| CC1(C)Oc2cc3oc(=O)ccc3cc2C[C@@H]1OC(=O)/C=C/c1ccccc1 [DIHYDROPYRANOCOUMARIN D2] | 72.1% | 0.8% |  |
| COc1ccc(/C=C/C(=O)O[C@H]2Cc3cc4ccc(=O)oc4cc3OC2(C)C)cc1OC | 42.4% | -1.4% |  |
| COc1ccccc1/C=C/C(=O)O[C@H]1Cc2cc3ccc(=O)oc3cc2OC1(C)C | 63.7% | -5.1% |  |
